Here are results for 5 compounds from ChEMBL document CHEMBL3272063, “Potential antitumor agents. 13. 4-Methyl-5-amino-1-formylisoquinoline thiosemicarbazone” (J Med Chem, 1976).

Data set [1] is filed under the species Rattus norvegicus. Description: Inhibition of ribonucleoside-diphosphate reductase in rat hepatoma cells relative to 5-hydroxy-2-formylpyridine thiosemicarbazone. The data set is classed as cell-based.
Data set [2] can be described thus: Antitumor activity against mouse S180A cells allografted in CD-1 mouse assessed as average survival at maximum effective dose administered qd for 6 days (reference value: 12.6 +/- 0.6 days). The data set is classed as functional.
Data set [3] is described as follows: Antitumor activity against mouse S180A cells allografted in CD-1 mouse assessed as average survival at maximum effective dose administered qd for 6 days relative to control. The data set is classed as functional.
For data set [4], the system named is Mus musculus. The experiment in a line: Toxicity in CD-1 mouse allografted with mouse S180A cells assessed as change in body weight at maximum effective dose administered qd for 6 days (reference value: 18.2%). The settings on record: 144 h. The data set is classed as organism-based.
The species named for data set [5] is Rattus norvegicus. Description: Inhibition of ribonucleoside-diphosphate reductase in rat hepatoma cells relative to 4-(m-amino)phenyl-2-formylpyridine thiosemicarbazone. In kind it is cell-based.
The nature of data set [6]: Antitumor activity against mouse S180A cells allografted in CD-1 mouse assessed as dose required for maximum increase in mouse survival administered qd for 6 days. In kind it is functional.
Data set [7] relates to S180A. Description: Antitumor activity against mouse S180A cells allografted in CD-1 mouse assessed as increase in mouse survival administered qd for 6 days. In kind it is functional, cell-based. The essentials:
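Adult female CD-1 mice given Sarcoma 180 ascites cells taken from a donor mouse carrying a 7-day tumor. Drug dosed once daily for six consecutive days, starting 24 h after implantation, across 5-100 mg/kg/day. Read-out is average survival time, with mice alive at 50 days counted as 50-day survivors. %T/C = treated/control × 100. Value reported at the maximum effective daily dose.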

Active and inactive are the calls of the source. The rule behind the calls is not given here.

What is called T/C is the result in the treated group divided by that in the control group, in per cent. On to `Cc1cnc(/C=N/NC(N)=S)c2cccc(N)c12`, for which the results for the fold change (FC) in data set [1] and in data set [5] were 60 and 2, respectively. For the same compound, the Survival in data set [2] was 38.2 days. Besides, the T/C in data set [3] is listed as 303%. Also, the Activity in data set [4] is -4.8%; in data set [6], 10 mg/kg.

`Cc1cnc(/C=N/NC(N)=S)c2cccc([N+](=O)[O-])c12`: in data set [7], the result was inactive.

Consider `N/C(S)=N/N=C/c1ccc(O)cn1`, for which the Survival in data set [2] came out at 30.4 days. In data set [3], the T/C amounted to 241%. Further, the results for the Activity in data set [4] and in data set [6] were -3.3% and 60 mg/kg, respectively.

Consider `NC(=S)N/N=C/c1nccc2c(N)cccc12`, for which, in data set [2], the Survival came out at 37.3 days. Besides, the T/C in data set [3] was determined as 296%. For the same compound, the figures for the Activity in data set [4] and in data set [6] were -8.5% and 40 mg/kg, respectively.

In the case of `NC(=S)N/N=C/c1nccc2ccccc12`, the Survival in data set [2] is 39.2 days. For the same compound, the T/C in data set [3] is 311%. In addition, the Activity in data set [4] is -5.1%; in data set [6] it was 40 mg/kg.
